PG9 Ab binder – binders of HIV-1 gp120 antibody PG9, primary screen, biochemical, TR-FRET; HIV-1 gp120 / PG9 antibody interaction; TR-FRET gp120-PG9 antibody binding; inhibition, % at 6.7 µM; actives 0.43% (n = 360,000); AID 624416, 2012; in the data active = inhibition above about 8.5%
NR1D1 modulator – modulators of Rev-erb alpha DNA binding, primary screen, biochemical, FITC-DNA, fluorescence polarization, uHTS | Rev-erbα–FITC-DNA binding, 90 min | AID 1259318, 2017 | actives 0.79% (n = 370,000) | Nuclear receptor subfamily 1 group D member 1 (Homo sapiens), P20393 | activity, % at 10 µM;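 active = activity above about 14%, limit read from the data; passing the limit was not always enough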;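 note: 0% = DMSO wells with 35 nM protein and 100% = DMSO wells with 750 nM protein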
Target sequence (P20393 whole entry, looked up): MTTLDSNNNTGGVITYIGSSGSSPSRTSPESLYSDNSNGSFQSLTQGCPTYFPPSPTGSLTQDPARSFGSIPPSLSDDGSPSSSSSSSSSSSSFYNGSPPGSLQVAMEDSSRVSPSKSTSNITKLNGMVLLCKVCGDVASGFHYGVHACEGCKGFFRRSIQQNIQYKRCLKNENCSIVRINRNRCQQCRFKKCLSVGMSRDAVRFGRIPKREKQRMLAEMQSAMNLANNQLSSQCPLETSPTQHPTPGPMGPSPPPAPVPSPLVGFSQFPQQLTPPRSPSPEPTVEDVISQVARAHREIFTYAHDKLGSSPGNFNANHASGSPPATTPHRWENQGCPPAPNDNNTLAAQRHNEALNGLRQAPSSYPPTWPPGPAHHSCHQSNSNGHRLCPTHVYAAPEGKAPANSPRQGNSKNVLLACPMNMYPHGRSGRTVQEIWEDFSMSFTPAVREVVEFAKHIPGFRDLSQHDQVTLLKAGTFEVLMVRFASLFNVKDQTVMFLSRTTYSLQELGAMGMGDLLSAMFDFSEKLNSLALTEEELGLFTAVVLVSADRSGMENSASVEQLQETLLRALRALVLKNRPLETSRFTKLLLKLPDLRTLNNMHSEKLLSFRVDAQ
MT1-MMP act inh – blockers of MT1-MMP proenzyme processing, primary screen, HT1080 RFP-PRO-GFP cells, GFP/RFP fluorescence; Matrix metalloproteinase-14 (Homo sapiens), P50281; GFP/RFP ratio fluorescence, overnight; percent of plate control window, DMSO zero; GFP/RFP ratio change, % at 20 µM; actives 0.061% (n = 360,000); AID 651647, 2012;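 active = GFP/RFP ratio change of at least 30% with cell ATP level not reduced by more than half and red fluorescence within 50% of control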
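Material: RFP-PRO-GFP reporter HT1080 cells. Dosing: single-point 20 µM compound, 1% DMSO. Controls: DMSO and RFP-L50D-GFP cell wells. Timing: cells overnight before dosing, compound overnight, 37 °C, 5% CO2. Measure: GFP/RFP fluorescence ratio.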
SKN-1 inh – suppressors of acrylamide-induced Pgst-4::GFP reporter in worms, primary screen, SKN-1 inhibitor project, whole organism, uHTS, GFP/RFP fluorescence ratio, strain VP596; C. elegans VP596 Pgst-4::GFP/RFP ratio, 24 h; inhibition, % at 21.8 µM; actives 0.49% (n = 360,000);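 active = interference check ratio from 0.5 to 1.5 plus GFP to RFP signal ratio inhibition reaching or exceeding a fixed threshold, cut at about 30% in these data, passing the limit was not always enough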
NR2E3 ag-1 – inhibitors of NR2E3-RetCOR corepressor binding, primary screen, NR2E3 agonist project, biochemical, TR-FRET, GST-NR2E3, biotin-RetCOR. 1536-well. inhibition of corepressor binding, % at 4.78 µM. actives 0.12% (n = 320,000). AID 2300, 2010;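 active = percent inhibition above the cutoff of mean plus 3 SD of all tested compounds, set per screening campaign, cut at about 20% in these data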;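 note: 0% = DMSO wells and 100% = biotin wells as full block of FRET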
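Material: NR2E3–RetCOR corepressor complex / Incubation: Compound–protein incubation for 5 h at 4 °C / Dosing: compound at 4.8 µM, single dose / Detection: time-resolved FRET / Benchmarks: high control biotin, low control 0.6% DMSO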
NR2E3 ag-2 – NR2E3 agonists in two-hybrid cells, primary screen, cell-based, luminescence, CHO-S, Gal4-NCOR/VP16-NR2E3. AID 602229, 2012. actives 0.35% (n = 360,000). inhibition of corepressor binding, % at 3.98 µM. luciferase. Photoreceptor-specific nuclear receptor (Homo sapiens), Q9Y5X4;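 active = inhibition above the mean of all tested compounds plus 3 SD, cut at about 70% in these data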;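 note: 0% = DMSO with NR2E3 transfected cells and 100% = cells lacking NR2E3 construct; higher means lower luciferase signal from less NR2E3 corepressor binding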
PG9 binder conf – binders of anti-gp120 antibody PG9, confirmation, biochemical, TR-FRET; AID 651571, 2012; inhibition, % at 6.7 µM; shares compounds with PG9 Ab binder; TR-FRET PG9 antibody binding; actives 90% (n = 1,500); in the data active = inhibition above about 9%
PGV04 Ab binding – binders of control antibody PGV04, counter-screen for PG9 antibody binder project, biochemical, TR-FRET, distinct HIV envelope site | shares compounds with PG9 Ab binder | TR-FRET PGV04 antibody-gp120 binding | inhibition, % at 6.7 µM | actives 95% (n = 1,500) | AID 651604, 2012; in the data active = inhibition above about 9.5%
Active calls of the source: *; . = not tested or not shown. Compounds with a hit are over-represented: about 1.9% of the library has one in this group of screens.

SMILES | PG9 Ab binder | NR1D1 modulator | MT1-MMP act inh | SKN-1 inh | NR2E3 ag-1 | NR2E3 ag-2 | PG9 binder conf | PGV04 Ab binding
Cc1ccc(C(=O)O/N=C(\N)c2ccccn2)c(Cl)c1 | 2.0 | -3.2 | -9.5 | -11.8 | 1.6 | 42.9 | . | .
Cc1cc(C)cc(N(CC(=O)NC2CCC(C)CC2)S(=O)(=O)c2ccc(C(C)(C)C)cc2)c1 (stereo unspecified) | . | 0.3 | . | . | . | . | . | .
O=C(C[C@H]1CC[C@@H]2[C@H](COC[C@@H](O)CN2Cc2ccc(Cl)cc2)O1)NCCc1ccccc1 | -1.7 | 3.9 | -1.1 | 6.8 | . | . | . | .
Cc1ccc2[nH]c(=O)c(CN(C)C(=O)c3cccs3)cc2c1 | -2.0 | 4.6 | 1.5 | -5.4 | 1.2 | -14.5 | . | .
OC(c1ccccc1)(c1ccccc1)C1CCN(CCCOc2ccccn2)CC1 | -1.0 | -2.2 | . | . | . | . | . | .
CC(=O)c1cccc(NC(=O)CSc2nnc(-c3ccc(S(=O)(=O)N4CCCC4)cc3)o2)c1 | 31.1* | 8.4 | 2.4 | 13.9 | 1.1 | -6.5 | 36.6* | 45.8*
Cc1ccc(NC(=O)Cn2cc(S(=O)(=O)c3ccc(F)cc3)c(=O)c3cc(F)ccc32)cc1 | 23.7* | 9.6 | 1.9 | -0.1 | 2.8 | 14.7 | 37.8* | 43.8*
CC(C)NC(=O)c1cc2c(-c3ccc(Cl)cc3)nn(C)c2s1 | -1.0 | -1.0 | -5.0 | 5.0 | 4.9 | -6.2 | . | .
COC(=O)c1cc2sc(Cl)cc2n1CC(=O)NCCC(C)C | 10.7* | 14.3 | 1.8 | 4.8 | -1.4 | -9.0 | 20.3* | 23.9*
CNC(=O)c1c[nH]c2ccc(S(=O)(=O)Nc3ccccc3F)cc2c1=O | 12.0* | -1.6 | 6.5 | 4.8 | 0.1 | -3.2 | 22.7* | 25.2*
COc1ccccc1CCn1cnc(-c2cccc(Br)c2)c1C(C)C | 0.0 | 5.4 | . | . | . | . | . | .
C[C@H](CO)N1C[C@H](C)[C@@H](CN(C)Cc2ccccc2)Oc2c(NS(=O)(=O)c3ccc(F)cc3)cccc2C1=O | 11.4* | -4.5 | -2.2 | 6.4 | . | -38.7 | 30.7* | 47.2*
COC(=O)N1C[C@H](OCCCOCc2ccccc2)[C@H]2C[C@@H]1c1ccccc1O2 | -1.1 | -5.6 | . | . | . | . | . | .
O=C(N=C1N=C2C=CC=CN2Cc2ccccc21)c1ccc(S(=O)(=O)N2CCCC2)cc1 | 0.2 | 5.7 | 1.2 | 1.9 | 1.4 | -68.8 | . | .
Cc1cccc2cc(CN(Cc3ccco3)C(=O)c3ccncc3)c(=O)[nH]c12 | 9.3* | -0.7 | 1.1 | -2.0 | -1.5 | -3.7 | 8.1 | 10.1*
Cn1nc(C2CC2)cc1NC(=O)C1(C)CCN1C(=O)CC(c1ccccc1)c1ccccc1 (stereo unspecified) | -0.7 | -4.9 | -1.1 | 6.2 | . | 0.6 | . | .
O=C(COc1ccc2ccccc2c1)NNC(=O)Cc1cccc2ccccc12 | 2.0 | -4.1 | 7.8 | -18.1 | -0.7 | -8.6 | . | .
Cc1ccc(S(=O)(=O)[N-]c2nc3ccccc3nc2-n2cc[n+](CCC(C)C)c2)cc1 | -4.3 | -1.6 | -3.2 | 7.1 | 1.0 | -7.4 | . | .
CCC(=O)c1cn(CC(=O)Nc2ccc(C)cc2)c2ccccc12 | 11.4* | 15.8 | 4.3 | 19.4 | 6.9 | -12.8 | 12.9* | 17.5*
Cc1ccc(C(=O)Nc2nnc(COc3ccccc3)s2)cc1 | 25.4* | 6.0 | 0.2 | 10.5 | 14.3 | -29.6 | 33.5* | 39.1*
COC1CC(C)C(OC)c2cc(O)cc(c2O)NC(=O)C(C)=CC=CC(C)C(OC(N)=O)C(C)=CC(C)C1OC (stereo unspecified) | 1.1 | 7.2 | -7.8 | 2.8 | . | 2.9 | . | .
O=C(O)CC1(CC(=O)NCc2ccc(C(F)(F)F)cc2)CCCCC1 | 1.9 | 0.1 | 0.9 | 0.7 | 3.3 | -13.5 | . | .
Cc1ccc(C2/C(=C(\O)c3ccc4c(c3)OCCO4)C(=O)C(=O)N2Cc2cccnc2)cc1 (stereo unspecified) | 27.4* | 9.7 | -0.4 | 21.0 | 9.4 | -10.0 | 38.4* | 46.6*
O=C(C(=O)N1CCN(C(=O)c2ccco2)CC1)c1ccccc1 | 0.0 | 4.3 | 0.4 | 8.5 | . | . | . | .
COc1ccc(-c2cn3c(C)c(C(=O)Nc4cc(NC(C)=O)ccc4OC)sc3n2)cc1 | 12.4* | -4.4 | -5.5 | 1.4 | -54.2 | -85.6 | 9.8* | 31.5*
SMILES | PG9 Ab binder | NR1D1 modulator | MT1-MMP act inh | SKN-1 inh | NR2E3 ag-1 | NR2E3 ag-2 | PG9 binder conf | PGV04 Ab binding
O=C(O)CSc1c2c(nc3cc(C(=O)Nc4cccc(C(F)(F)F)c4)ccc13)CCC2 | 15.9* | -3.2 | -1.5 | 1.0 | 5.9 | 4.2 | 32.5* | 54.4*
CC(=O)Nc1ccc(C(=O)Nc2nnc(CCc3ccccc3)s2)cc1 | 24.7* | 12.5 | 5.4 | -7.6 | 0.9 | -3.4 | 15.2* | 24.1*
O=C(Nc1ccc(OCc2ccccc2)cc1)c1ccccc1 | -0.7 | -6.6 | 5.9 | 9.6 | 2.0 | -41.0 | . | .
O=C(NC1CCCC1)[C@@H]1CCCN1C(=O)[C@@H](NC(=O)N1CCOCC1)c1ccccc1 | -0.3 | -0.7 | . | . | . | . | . | .
CCc1ccc(-c2nc3ccc(Br)cc3c(C(=O)O)c2C)s1 | 27.0* | 2.1 | 2.9 | 5.6 | . | 19.3 | 33.0* | 58.8*
CN(C)C1(CNC(=O)CC(NC(=O)c2ccccc2Cl)c2ccccc2)CCCCC1 (stereo unspecified) | 17.2* | 9.3 | 1.1 | 7.5 | 3.8 | -24.7 | 8.9* | 9.6*
O=C(Nc1ccc2oc(-c3cccnc3)nc2c1)c1ccco1 | -0.8 | -25.1 | -0.2 | 5.8 | 4.4 | -67.6 | . | .
COc1ccc(-c2nc3c(C)cc(Br)cn3c2CC(C)(C)C)cc1OC | 22.2* | -2.8 | -2.7 | 2.2 | . | 4.4 | 25.3* | 39.6*
